This passage reports Alpha max, EC50 and Activity results from ChEMBL document CHEMBL1140294 (J Med Chem, 2005).

Holding throughout (format): cell-based
The target in series [1] is T1, ATP-dependent translocase ABCB1 (Homo sapiens, UniProt P08183). As to the kind of experiment: Reversal of P-gp-mediated multidrug resistance in doxorubicin-resistant human K562 cells assessed as increase in nuclear pirarubicin concentration.
Series [2] concerns the target T1, ATP-dependent translocase ABCB1. Kind of series: Reversal of P-gp-mediated multidrug resistance in doxorubicin-resistant human K562 cells assessed as drug concentration causing half-maximal increase in nuclear pirarubicin concentration. As to conditions: read-out: Activity.
The target is the same in series [3]. As to the kind of experiment: Reversal of P-gp-mediated multidrug resistance in human K562 cells assessed as drug concentration causing 40% increase in nuclear pirarubicin concentration. The method, boiled down:
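Doxorubicin-resistant K 562 cells in exponential phase. Pirarubicin uptake monitored by fluorescence at 590 nm (ex 480 nm) in HEPES buffer (pH 7.25) at 37 °C. The reported value, [I]0.5, is the modulator concentration giving a 40% increase in nuclear pirarubicin concentration (α = 0.4).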

SMILES strings stand for the structures.

T1 sequence (P08183 whole entry): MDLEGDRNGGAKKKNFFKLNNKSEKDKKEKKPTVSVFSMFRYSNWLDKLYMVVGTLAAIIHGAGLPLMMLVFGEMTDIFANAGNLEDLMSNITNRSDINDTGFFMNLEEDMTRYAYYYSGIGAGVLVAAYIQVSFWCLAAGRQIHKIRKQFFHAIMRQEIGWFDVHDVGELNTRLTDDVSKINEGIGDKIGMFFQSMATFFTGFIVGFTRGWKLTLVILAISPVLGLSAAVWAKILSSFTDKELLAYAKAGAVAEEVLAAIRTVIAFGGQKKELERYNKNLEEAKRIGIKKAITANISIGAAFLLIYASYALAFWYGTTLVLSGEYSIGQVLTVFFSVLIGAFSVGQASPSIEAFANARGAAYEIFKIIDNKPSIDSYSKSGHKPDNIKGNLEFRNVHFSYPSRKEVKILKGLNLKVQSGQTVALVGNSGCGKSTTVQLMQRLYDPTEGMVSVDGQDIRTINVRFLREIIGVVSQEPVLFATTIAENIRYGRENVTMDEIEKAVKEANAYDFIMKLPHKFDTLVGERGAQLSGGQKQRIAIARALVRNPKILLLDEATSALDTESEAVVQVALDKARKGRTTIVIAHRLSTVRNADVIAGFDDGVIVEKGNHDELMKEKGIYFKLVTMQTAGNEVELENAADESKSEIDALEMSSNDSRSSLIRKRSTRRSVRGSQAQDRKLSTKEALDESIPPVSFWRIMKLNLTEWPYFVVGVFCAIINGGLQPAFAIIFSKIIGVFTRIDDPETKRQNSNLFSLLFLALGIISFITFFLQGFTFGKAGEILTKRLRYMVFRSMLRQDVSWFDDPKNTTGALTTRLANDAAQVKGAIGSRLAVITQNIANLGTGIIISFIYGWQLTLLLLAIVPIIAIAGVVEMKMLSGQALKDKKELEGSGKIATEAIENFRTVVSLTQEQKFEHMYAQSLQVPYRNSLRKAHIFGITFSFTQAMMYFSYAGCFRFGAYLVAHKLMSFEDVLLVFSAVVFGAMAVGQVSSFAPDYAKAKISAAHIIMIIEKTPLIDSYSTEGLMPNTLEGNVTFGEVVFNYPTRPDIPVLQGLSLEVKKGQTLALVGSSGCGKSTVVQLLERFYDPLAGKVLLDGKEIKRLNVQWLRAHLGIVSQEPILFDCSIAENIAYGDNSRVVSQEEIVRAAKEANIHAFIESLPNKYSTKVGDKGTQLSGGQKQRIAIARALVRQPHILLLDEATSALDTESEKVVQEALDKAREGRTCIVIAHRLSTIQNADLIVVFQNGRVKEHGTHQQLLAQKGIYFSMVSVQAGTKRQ

For `COc1cc(/C=C/C(=O)OCCCN(C)CCN(C)CCCOC(=O)c2cc(OC)c(OC)c(OC)c2)cc(OC)c1OC`, the Alpha max in series [1] is listed as 0.78. In series [2], the EC50 amounted to 1300 nM.
For the compound `COc1cc(/C=C/C(=O)OCCCN(C)CCN(C)CCCOC(=O)c2c3ccccc3cc3ccccc23)cc(OC)c1OC`, the Alpha max in series [1] is 0.7. Moreover, the EC50 in series [2] stood at 190 nM.
Regarding `CN(CCCOC(=O)c1c2ccccc2cc2ccccc12)CCN(C)CCCOC(=O)c1c2ccccc2cc2ccccc12`, the Alpha max in series [1] is 0.5. Besides, the Activity in series [3] worked out at 0.8 µM.
As to `COc1cc(/C=C/C(=O)OCCCN(C)CCN(C)CCCOC(=O)/C=C/c2cc(OC)c(OC)c(OC)c2)cc(OC)c1OC`, the Alpha max in series [1] is 0.8. The EC50 in series [2] is 2600 nM.
With `COc1ccc(C(C#N)(CCC(=O)OCCCN(C)CCN(C)CCCOC(=O)c2c3ccccc3cc3ccccc23)C(C)C)cc1OC` (stereo unspecified), the Alpha max in series [1] was found to be 0.74. Also, the EC50 in series [2] was 400 nM.
In the case of `COc1ccc(C(C#N)(CCC(=O)OCCCN2CCN(CCCOC(=O)c3c4ccccc4cc4ccccc34)CC2)C(C)C)cc1OC` (stereo unspecified), the Alpha max in series [1] is on record as 0.65. In addition, the EC50 in series [2] worked out at 620 nM.
Take `COc1cc(/C=C/C(=O)OCCN(C)CCOC(=O)C2c3ccccc3-c3ccccc32)cc(OC)c1OC`: the Alpha max in series [1] was found to be 0.7. For the same compound, the EC50 in series [2] was 800 nM.
On the same counts, the results for `COc1cc(/C=C/C(=O)OCCCN2CCN(CCCOC(=O)C3c4ccccc4-c4ccccc43)CC2)cc(OC)c1OC` are 0.7 and 230 nM.
On the same counts, the results for `COc1cc(/C=C/C(=O)OCCOCCN(C)CCOCCOC(=O)c2c3ccccc3cc3ccccc23)cc(OC)c1OC` are 0.84 and 170 nM.
On to `COc1cc(/C=C/C(=O)OCCCN2CCN(CCCOC(=O)/C=C/c3cc(OC)c(OC)c(OC)c3)CC2)cc(OC)c1OC`, for which, in series [1], the Alpha max is 0.8. In addition, the EC50 in series [2] was determined as 370 nM.
`COc1cc(/C=C/C(=O)OCCCN(C)CCCOC(=O)c2cc(OC)c(OC)c(OC)c2)cc(OC)c1OC`: the Alpha max in series [1] is recorded as 0.9. In addition, the EC50 in series [2] was 600 nM.
On to `COc1cc(/C=C/C(=O)OCCN(C)CCOC(=O)c2cc(OC)c(OC)c(OC)c2)cc(OC)c1OC`, for which the Alpha max in series [1] amounted to 0.86. Moreover, the EC50 in series [2] worked out at 3100 nM.
Take `COc1cc(/C=C/C(=O)OCCCNCCCOC(=O)c2cc(OC)c(OC)c(OC)c2)cc(OC)c1OC`: in series [1], the Alpha max came to 1. For the same compound, the EC50 in series [2] turned out to be 500 nM.
On the same counts, the results for `COc1cc(/C=C/C(=O)OCCN(C)CCOC(=O)c2ccccc2)cc(OC)c1OC` are 0.86 and 3700 nM.
With `COc1cc(/C=C/C(=O)OCCCN(C)CCCOC(=O)c2c3ccccc3cc3ccccc23)cc(OC)c1OC`, in series [1], the Alpha max came out at 0.78. Besides, the EC50 in series [2] came to 180 nM.
Regarding `COc1cc(/C=C/C(=O)OCCCNCCCOC(=O)c2c3ccccc3cc3ccccc23)cc(OC)c1OC`, in series [1], the Alpha max turned out to be 0.74. In addition, the EC50 in series [2] was determined as 210 nM.
As to `COc1ccc(C(C#N)(CCC(=O)OCCCNCCCOC(=O)c2c3ccccc3cc3ccccc23)C(C)C)cc1OC` (stereo unspecified), the Alpha max in series [1] was found to be 0.9. Moreover, the EC50 in series [2] was found to be 2100 nM.
Take `COc1cc(/C=C/C(=O)OCCCCCN(C)CCCCCOC(=O)c2c3ccccc3cc3ccccc23)cc(OC)c1OC`: the Alpha max in series [1] is listed as 0.8. For the same compound, in series [2], the EC50 is 100 nM.
On the same counts, the results for `COc1cc(/C=C/C(=O)OCCN(C)CCOC(=O)c2ccc(OC)c(OC)c2OC)cc(OC)c1OC` are 0.8 and 6400 nM.
Take `COc1cc(/C=C/C(=O)OCCCCCCCN(C)CCCCCCCOC(=O)c2c3ccccc3cc3ccccc23)cc(OC)c1OC`: in series [1], the Alpha max is given as 0.55. Besides, the EC50 in series [2] stood at 150 nM.
Take `COc1cc(/C=C/C(=O)OCCOCCN(C)CCOCCOC(=O)c2cc(OC)c(OC)c(OC)c2)cc(OC)c1OC`: the Alpha max in series [1] is 0.9. The EC50 in series [2] was found to be 4200 nM.
For `COc1cc(/C=C/C(=O)OCCOCCNCCOCCOC(=O)c2cc(OC)c(OC)c(OC)c2)cc(OC)c1OC` the same measures were 1 and 7000 nM.
For `COc1cc(/C=C/C(=O)OCCCN(C)CCN(C)CCCOC(=O)C2c3ccccc3-c3ccccc32)cc(OC)c1OC`, in series [1], the Alpha max worked out at 0.64. For the same compound, the EC50 in series [2] came out at 570 nM.
On the same counts, the results for `COc1cc(/C=C/C(=O)OCCCCCN(C)CCCCCOC(=O)C2c3ccccc3-c3ccccc32)cc(OC)c1OC` are 0.83 and 110 nM.
Consider `COc1cc(/C=C/C(=O)OCCCCCCN(C)CCCCCCOC(=O)c2cc(OC)c(OC)c(OC)c2)cc(OC)c1OC`, for which the Alpha max in series [1] is 0.6. For the same compound, in series [2], the EC50 came to 2000 nM.
As to `COc1cc(/C=C/C(=O)OCCCCCCCN(C)CCCCCCCOC(=O)c2cc(OC)c(OC)c(OC)c2)cc(OC)c1OC`, the Alpha max in series [1] was determined as 0.55. In addition, the EC50 in series [2] worked out at 1000 nM.
Turning to `COc1ccc(C(C#N)(CCCN(C)c2c3ccccc3cc3ccccc23)C(C)C)cc1OC` (stereo unspecified), in series [1], the Alpha max is listed as 0.7. The EC50 in series [2] is 50 nM.
For the compound `COc1cc(/C=C/C(=O)OCCCCCN(C)CCCCCOC(=O)c2cc(OC)c(OC)c(OC)c2)cc(OC)c1OC`, in series [1], the Alpha max was found to be 0.84. The EC50 in series [2] was determined as 800 nM.
For `COc1cc(/C=C/C(=O)OCCCN2CCN(CCCOC(=O)c3cc(OC)c(OC)c(OC)c3)CC2)cc(OC)c1OC`, the Alpha max in series [1] is recorded as 0.61. Further, the EC50 in series [2] is 380 nM.
As to `O=C(OCCCN1CCN(CCCOC(=O)c2c3ccccc3cc3ccccc23)CC1)c1c2ccccc2cc2ccccc12`, the Alpha max in series [1] came to 0.5. In addition, the Activity in series [3] was 2.5 µM.
Regarding `COc1cc(/C=C/C(=O)OCCCCCCN(C)CCCCCCOC(=O)c2c3ccccc3cc3ccccc23)cc(OC)c1OC`, in series [1], the Alpha max amounted to 0.68. Further, the EC50 in series [2] was determined as 610 nM.
For `COc1cc(/C=C/C(=O)OCCN(C)CCOC(=O)c2c3ccccc3cc3ccccc23)cc(OC)c1OC`, the Alpha max in series [1] came out at 0.84. For the same compound, the EC50 in series [2] was 1000 nM.
With `COc1cc(/C=C/C(=O)OCCCN2CCN(CCCOC(=O)c3c4ccccc4cc4ccccc34)CC2)cc(OC)c1OC`, the Alpha max in series [1] came to 0.9. In addition, the EC50 in series [2] stood at 160 nM.
